CCR6 antagonist – antagonists of human CCR6 receptor; P51684; CHO-K1 CCR6 PathHunter beta-arrestin, luminescence, CCL20-stimulated; inhibition, % at 20 µM; 340,000 compounds, 0.49% hits; AID 493098;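 active means compounds whose inhibition of the agonist-driven luminescence signal at 20 µM reaches about 50%, limit read from the data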;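 further: cells stimulated with CCL20 at 14 nM final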
Target sequence (P51684 whole entry, looked up): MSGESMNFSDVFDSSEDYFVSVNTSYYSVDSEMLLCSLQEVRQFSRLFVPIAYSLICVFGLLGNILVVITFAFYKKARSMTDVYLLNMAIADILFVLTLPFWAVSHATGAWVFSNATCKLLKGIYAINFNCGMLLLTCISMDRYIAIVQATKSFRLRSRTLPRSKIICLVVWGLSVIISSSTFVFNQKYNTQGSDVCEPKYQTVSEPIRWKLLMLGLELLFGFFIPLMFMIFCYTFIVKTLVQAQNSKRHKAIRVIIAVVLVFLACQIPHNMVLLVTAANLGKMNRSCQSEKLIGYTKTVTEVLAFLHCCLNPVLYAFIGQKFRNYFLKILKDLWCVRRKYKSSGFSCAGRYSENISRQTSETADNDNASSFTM
EBI2 block – antagonists of human EBI2 receptor; EBI2 beta-arrestin recruitment, luminescence, 7a,25-OHC stimulated; inhibition, % at 5 µM; 360,000 compounds, 0.81% hits; AID 651636; in the data active means inhibition above about 38%;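 further: enzyme fragment complementation signal reports receptor beta-arrestin coupling in cells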
APJ antagonist – APJ receptor antagonism; P35414; CHO-K1 APJ beta-arrestin complementation, luminescence; inhibition, % at 20 µM; 330,000 compounds, 0.32% hits;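 active means inhibition above about 40% at 20 µM, limit read from the data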;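 further: cells challenged with 10 nM apelin-13 agonist together with compound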
CXCR6 inh – inhibitors of human CXCR6 receptor | 360,000 compounds, 0.36% hits | inhibition, % at 20 µM | AID 602244 | CHO-K1 PathHunter CXCR6 beta-arrestin, luminescence | O00574; in the data active means inhibition above about 34%, passing the limit was not always enough;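 further: antagonist mode with CXCL16 agonist at 10 nM final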
APJ ag – APJ receptor agonism; AID 2520; P35414; 330,000 compounds, 0.11% hits; CHO-K1 APJ PathHunter beta-arrestin, luminescence; 0% DMSO wells, 100% apelin; activation, % at 20 µM;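 active means activation more than six SD over the plate average, tested at 20 µM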
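Test system – PathHunter CHO-K1 APJ (AGTRL-1) beta-arrestin reporter cells · Input – 1000 cells/well · Compound – single test compound dose, 20 µM final, 1% DMSO · Times – compound stimulation 90 min at 25 °C, detection 60 min · Technique – beta-gal luminescence · Read-out basis – APJ–arrestin association signal · Control set – negative DMSO alone, positive Apelin-13 at 10 nM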
Beta2AR agonist – activates human beta-2 adrenergic receptor causing internalization; P07550; response, % (no concentration beside the values); AID 504454; Am2.2-beta2AR cells, FAP receptor internalization, flow cytometry; 340,000 compounds, 0.43% hits;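 active means response above a set limit, near 3 SD of response in nonfluorescent compounds, cut at about 42% in these data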
EBI2 antag conf – confirmation of human EBI2 receptor antagonists; inhibition, % at 5 µM; EBI2 beta-arrestin luminescence, 7a,25-OHC antagonism; AID 651997; 2,400 compounds, 29% hits; shares compounds with EBI2 block;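 active means inhibition of at least 50%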
EBI2 ag – EBI2 agonism counter-screen; shares compounds with EBI2 block; EBI2-expressing cells, agonist mode, luminescence, 60 min; 0% vehicle, 100% 7α,25-dihydroxycholesterol control; activation, % at 5 µM; 2,400 tested, under 10 active; AID 652000;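 active means activation of at least 50%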
bGal counter – inhibits E. coli beta-galactosidase, counter-screen for EBI2 antagonists; shares compounds with EBI2 block; purified beta-galactosidase, luminescent Galacton Star, 15 min; inhibition, % at 5 µM; 2,400 compounds, 1% hits;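 active means replicate-average signal at least 3 plate SD below neutral wells, shown as high inhibition, flagging enzyme-inhibiting false positives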;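 further: higher means stronger loss of beta-gal luminescence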
Hits are given with their value; n = inactive; x = no result shown. Compounds with a hit are over-represented: about 1.8% of the library has one in this group of screens.

SMILES	CCR6 antagonist	EBI2 block	APJ antagonist	CXCR6 inh	APJ ag	Beta2AR agonist	EBI2 antag conf	EBI2 ag	bGal counter
Cc1nc(CS(=O)(=O)c2ccccc2)cc(Sc2ccc(Cl)cc2Cl)n1	n	75	n	n	n	n	53	n	n
CN(C)S(=O)(=O)N1CCN(CC(O)COc2ccc3cc(Br)ccc3c2)CC1 (configuration not stated)	n	85	n	n	n	n	67	n	n
OC(COc1ccc(Br)cc1)CN1CCN(c2ccccc2)CC1 (configuration not stated)	n	48	n	n	n	n	n	n	n
Cc1cccc(C(=O)NC(=S)Nc2ccc(S(=O)(=O)N3CCCCC3)cc2)c1	n	62	n	n	n	n	n	n	n
CSC(=Nc1ccccc1)N=C(SCc1ccccc1)N(C)C	n	n	x	n	x	n	x	x	x
COc1ccc(NC(=O)c2ccc(OC(F)F)cc2)cc1Cl	n	46	n	n	n	n	54	n	n
CCCNC(=O)C1(C)CCCN(CCC(=O)c2ccccc2)C1 (configuration not stated)	x	n	x	n	x	x	x	x	x
CC(C)n1c(O)c(/C=C2\C=Nc3ccccc32)sc1=Nc1ccccc1	n	57	n	n	n	n	n	n	n
COc1cc(/C=C/c2ccc3cccc(O)c3n2)cc(Br)c1OC	n	n	n	n	n	n	x	x	x
CSc1ccc(NC(=O)N2CCC(C(=O)c3ccc(F)cc3)CC2)cc1	n	63.8	n	n	n	n	54.7	n	n
CC(C)Nc1ncnc2c1ncn2[C@H]1CN(Cc2ccc(Cl)cc2)C[C@@H](CO)O1	x	74.4	x	n	x	x	88.3	n	n
Cc1ccccc1NC(=S)NC(=O)c1cncc(Br)c1	n	n	n	n	n	n	x	x	x
C[C@H]1CN([C@@H](C)CO)S(=O)(=O)c2ccc(/C=C/c3ccccc3)cc2O[C@H]1CN(C)C(=O)NC1CCCCC1	x	n	x	n	x	x	x	x	x
CCOc1ccc(NC(=O)CN2CCN(CC(=O)Nc3cccc(F)c3)CC2)cc1	n	n	n	n	n	n	x	x	x
COc1ccc2nc(C)cc(SCC(=O)NNC(=O)COc3cccc4ccccc34)c2c1	n	n	n	n	n	n	x	x	x
CCOc1ccc(/C=C2\SC(N3CCCCC3)=NC2=O)cc1	n	74	n	n	n	n	50	n	n
COc1ccc(OCC(O)CN2CCN(c3ccc(Cl)cc3)CC2)cc1 (configuration not stated)	n	47	n	n	n	n	n	n	n
O=C(/C=C/c1ccccc1)N1CCN(c2ccc([N+](=O)[O-])c(N3CCOCC3)c2)CC1	n	78	n	n	n	n	58	n	n
CCOC(=O)c1cnc(-n2nc(C)cc2C)nc1NCc1ccccc1	n	n	n	n	n	n	x	x	x
O=C(NCc1ccc(Cl)cc1)C1CCN(S(=O)(=O)c2ccccc2)CC1	n	65	n	n	n	n	n	n	n
CCOC(=O)C1CCN(C2=NC(=O)/C(=C/c3ccc(Cl)cc3)S2)CC1	n	87	n	n	n	n	66	n	n
COc1ccc(NC(=S)NN(C)C(=S)Nc2ccc(OC)cc2)cc1	n	67	n	n	n	n	n	n	n
O=C(CN1CCN(S(=O)(=O)c2cccc(Br)c2)CC1)NCCc1cccs1	n	39	n	n	n	n	n	n	n
COc1ccc(NC(=O)COC(=O)CCC2CCCC2)c(OC)c1	n	n	n	n	n	n	x	x	x
CCOc1ccc(CCNC(=O)CS(=O)Cc2nc(-c3ccccc3C)oc2C)cc1OCC (configuration not stated)	n	n	n	n	n	n	x	x	x
SMILES	CCR6 antagonist	EBI2 block	APJ antagonist	CXCR6 inh	APJ ag	Beta2AR agonist	EBI2 antag conf	EBI2 ag	bGal counter
COc1cccc(OCC(O)CN2CCN(c3ccccn3)CC2)c1 (configuration not stated)	n	n	n	n	n	n	x	x	x
O=C(Nc1ccc2c(c1)OCCO2)C(c1ccnc2ccccc12)N1CCN(C/C=C/c2ccccc2)CC1 (configuration not stated)	x	50	x	n	x	x	n	n	n
CN(C)c1ccc(NC(=O)CN2CCc3ccccc3C2)cc1	n	n	n	n	n	n	x	x	x
O=C(N/N=C/c1ccc2c(c1)OCO2)C1CC1	n	n	n	n	n	n	x	x	x
COc1ccc(OCCN2CCC(C(=O)NC(c3ccc(OC)cc3)c3ccccn3)CC2)cc1 (configuration not stated)	x	n	x	n	x	x	x	x	x
C=CCNC(=S)N/N=C/c1cn(-c2ccccc2)nc1-c1ccc(OC)cc1	n	45	n	n	n	n	n	n	n
CCc1ccc(/C=C/C(=O)c2ccc(S(=O)(=O)N(C)C)cc2)cc1	n	86	n	n	n	n	60	n	n
CCCOc1ccc(C2=CC(=O)C[C@H](c3ccc(OC)cc3)C2)cc1	n	67	n	n	n	n	n	n	n
CCN1CCN(CCCNC(=O)CCC(=O)N2CCOc3ccc(Cl)cc32)CC1	n	n	n	n	n	n	x	x	x
CCOC(=O)/C=C/C(=O)Nc1cc(S(=O)(=O)Nc2ccc(OC)cc2)ccc1N1CCOCC1	n	75	n	n	n	n	72	n	n
O=Nc1ccc(O)c2ncccc12	n	n	n	n	n	n	x	x	x
CC(=O)c1ccc(-c2ccc(C(=O)NCC3CCCO3)o2)cc1 (configuration not stated)	n	n	n	n	n	n	x	x	x
COCCOC(=O)c1c(NC(=O)CN2CCCc3ccccc32)sc(C(N)=O)c1C	n	75.9	n	n	n	n	n	n	n
COc1ccccc1N(CC(=O)Nc1ccc2c(c1)OCCO2)S(=O)(=O)c1ccc(C)cc1	n	n	n	n	n	n	x	x	x
Cc1noc(C)c1NC(=O)N1C[C@H](O)COC[C@H]2O[C@@H](CC(=O)NCC3CCCCC3)CC[C@@H]21	x	n	x	x	x	x	x	x	x
COc1cc(OC)cc(C(=O)Nn2c(C)nc3ccccc3c2=O)c1	n	n	n	n	n	n	x	x	x
CCCN(Cc1nnc(-c2cccs2)o1)C(=O)c1cccc(S(=O)(=O)N2CCOCC2)c1	n	n	n	n	n	n	x	x	x
O=C(/C=C/c1ccc(F)cc1)c1ccc(N2CCOCC2)cc1	n	66	n	n	n	n	51	n	n
COc1ccc(S(=O)(=O)N2CCN(C(=O)CCCN3C(=O)NC4(CCCC4)C3=O)CC2)cc1	n	n	n	n	n	n	x	x	x
CCOc1ccc(C(CN2CCOCC2)C(C)=O)cc1OC (configuration not stated)	x	n	x	n	x	x	x	x	x
N#Cc1ccc(-c2ccc(F)cc2)nc1SCC(=O)Nc1sc2c(c1C#N)CCC2	n	53	n	n	n	n	n	n	n

Assay outcomes from PubChem.
